Measured values reported in ChEMBL document CHEMBL1123096, “Alpha-adrenoreceptor reagents. 3. Synthesis of some 2-substituted 1,4-benzodioxans as selective presynaptic alpha 2-adrenoreceptor antagonists” (J Med Chem, 1985).

Legend:
[1] = target: T1, Adrenergic receptor alpha-2 (Rattus norvegicus) (UniProt P22086+P19328+P22909); assay: Alpha-2 adrenergic receptor antagonist activity compared to idazoxan; format: functional
Summary of the method: (§1)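 Vas deferens from rat or mouse; the mouse tissue was in Mg-free Krebs at 30 °C under 0.5 g tension, stimulated at 0.1 Hz, 3 ms, 100–140 V, giving a twitch of about 100 mg. […] Standard curves were run before and after the test curve.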

[2] = target: T2, Adrenergic receptor alpha-1 (Rattus norvegicus, UniProt P15823+P23944+P43140); assay: Alpha-1 adrenergic receptor antagonist activity in a rat anococcygeus. Values ranges from 5.19-5.44; format: functional
T2 sequence (P15823 whole entry): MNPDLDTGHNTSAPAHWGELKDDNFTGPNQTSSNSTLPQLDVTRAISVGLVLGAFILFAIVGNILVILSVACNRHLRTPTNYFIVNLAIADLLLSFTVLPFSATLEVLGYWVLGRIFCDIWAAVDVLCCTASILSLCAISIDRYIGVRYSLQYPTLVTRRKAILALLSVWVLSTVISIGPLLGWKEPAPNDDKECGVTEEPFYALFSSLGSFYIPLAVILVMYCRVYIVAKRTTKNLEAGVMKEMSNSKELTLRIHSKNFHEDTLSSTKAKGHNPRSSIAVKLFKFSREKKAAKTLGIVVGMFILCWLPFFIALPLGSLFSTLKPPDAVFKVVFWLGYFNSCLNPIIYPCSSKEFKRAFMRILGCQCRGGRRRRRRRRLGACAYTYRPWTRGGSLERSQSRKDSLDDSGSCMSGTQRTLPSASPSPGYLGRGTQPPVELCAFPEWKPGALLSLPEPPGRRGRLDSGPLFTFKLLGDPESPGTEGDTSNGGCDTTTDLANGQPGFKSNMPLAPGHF
T2 sequence (P23944 whole entry): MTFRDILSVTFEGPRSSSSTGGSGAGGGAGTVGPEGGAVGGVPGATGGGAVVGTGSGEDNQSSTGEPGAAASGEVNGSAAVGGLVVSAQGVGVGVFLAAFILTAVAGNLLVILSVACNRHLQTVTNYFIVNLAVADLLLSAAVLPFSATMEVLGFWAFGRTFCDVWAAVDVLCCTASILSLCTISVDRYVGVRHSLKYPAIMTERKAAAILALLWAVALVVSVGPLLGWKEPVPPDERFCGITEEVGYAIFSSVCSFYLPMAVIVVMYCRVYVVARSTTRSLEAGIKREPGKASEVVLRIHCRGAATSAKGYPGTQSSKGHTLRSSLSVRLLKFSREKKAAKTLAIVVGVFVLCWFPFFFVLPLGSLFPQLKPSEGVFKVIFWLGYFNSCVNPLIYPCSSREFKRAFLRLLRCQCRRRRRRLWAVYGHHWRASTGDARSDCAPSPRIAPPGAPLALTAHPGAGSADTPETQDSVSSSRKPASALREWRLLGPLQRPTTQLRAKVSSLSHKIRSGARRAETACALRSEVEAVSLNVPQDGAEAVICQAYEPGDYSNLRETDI
T2 sequence (P43140 whole entry): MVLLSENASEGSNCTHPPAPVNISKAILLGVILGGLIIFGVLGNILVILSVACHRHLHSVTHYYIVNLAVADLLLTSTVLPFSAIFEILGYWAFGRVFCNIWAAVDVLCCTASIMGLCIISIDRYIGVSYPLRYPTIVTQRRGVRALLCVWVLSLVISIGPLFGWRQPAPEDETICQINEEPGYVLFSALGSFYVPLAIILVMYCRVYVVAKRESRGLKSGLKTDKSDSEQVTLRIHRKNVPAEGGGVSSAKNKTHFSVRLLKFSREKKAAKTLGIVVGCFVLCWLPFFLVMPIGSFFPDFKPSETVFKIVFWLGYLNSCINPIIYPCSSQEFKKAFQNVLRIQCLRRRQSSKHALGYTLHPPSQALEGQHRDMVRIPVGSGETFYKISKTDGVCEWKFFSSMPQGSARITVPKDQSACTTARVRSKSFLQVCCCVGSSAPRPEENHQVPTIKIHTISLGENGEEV

[3] = target: T1, Adrenergic receptor alpha-2 (Rattus norvegicus); assay: Presynaptic antagonist activity towards alpha-2 adrenergic receptor.; format: functional; summary of the method: as §1
[4] = target: T3, Adrenergic receptor alpha-1 (Rattus norvegicus) (UniProt P15823+P23944+P43140); assay: post-synaptic antagonist activity towards adrenergic receptor was determined. Concentration giving a dose response to phenylephrine (idazoxan=1) was reported.; format: functional
Summary of the method: (§2)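 The agonist was phenylephrine, tested on isolated rat anococcygeus under 0.5 g initial tension. At least five phenylephrine dose-response curves were run alone, then at least four in the presence of the analogue.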

[5] = target: Adrenergic receptor alpha (Rattus norvegicus) (UniProt P15823+P23944+P43140+P22086+P19328+P22909); assay: Selectivity as ratio […] against alpha-2 receptor to that of alpha-1 receptor.; format: protein assay
[6] = target: T3, Adrenergic receptor alpha-1 (Rattus norvegicus); assay: Alpha-1 adrenergic receptor binding activity relative to idazoxan.; format: protein assay
[7] = target: T4, Adrenergic receptor alpha-2 (Rattus norvegicus, UniProt P22086+P19328+P22909); assay: Alpha-2 adrenergic receptor antagonist activity in a rat vas deferens assay. Values ranges from 7.80-8.14; format: functional, tissue-based
T4 sequence (P22086 whole entry): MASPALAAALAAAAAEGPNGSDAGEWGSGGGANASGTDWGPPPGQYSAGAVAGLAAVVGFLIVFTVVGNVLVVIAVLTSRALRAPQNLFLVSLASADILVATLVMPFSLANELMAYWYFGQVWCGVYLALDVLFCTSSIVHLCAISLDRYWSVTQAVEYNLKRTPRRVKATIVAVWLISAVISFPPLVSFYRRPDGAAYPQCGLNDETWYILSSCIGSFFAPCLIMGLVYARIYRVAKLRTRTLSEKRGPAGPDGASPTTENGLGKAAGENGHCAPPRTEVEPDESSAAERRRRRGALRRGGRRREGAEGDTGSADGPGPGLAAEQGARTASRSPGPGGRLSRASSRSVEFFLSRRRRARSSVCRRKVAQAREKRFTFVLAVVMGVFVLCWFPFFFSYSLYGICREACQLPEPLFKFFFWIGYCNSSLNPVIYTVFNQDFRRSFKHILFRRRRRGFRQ
T4 sequence (P19328 whole entry): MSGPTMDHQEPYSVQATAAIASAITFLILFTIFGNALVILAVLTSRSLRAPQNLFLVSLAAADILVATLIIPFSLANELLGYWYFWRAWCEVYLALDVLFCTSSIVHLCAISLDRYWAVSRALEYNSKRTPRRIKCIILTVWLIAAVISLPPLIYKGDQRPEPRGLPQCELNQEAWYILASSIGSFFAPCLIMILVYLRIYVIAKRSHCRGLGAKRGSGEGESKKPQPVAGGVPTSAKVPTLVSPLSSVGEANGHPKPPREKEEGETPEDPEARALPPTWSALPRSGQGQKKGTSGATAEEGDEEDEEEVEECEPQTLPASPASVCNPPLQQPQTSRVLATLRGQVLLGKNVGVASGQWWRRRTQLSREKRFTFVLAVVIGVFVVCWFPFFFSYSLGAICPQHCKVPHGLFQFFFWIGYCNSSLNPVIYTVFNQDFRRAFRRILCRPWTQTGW
T4 sequence (P22909 whole entry): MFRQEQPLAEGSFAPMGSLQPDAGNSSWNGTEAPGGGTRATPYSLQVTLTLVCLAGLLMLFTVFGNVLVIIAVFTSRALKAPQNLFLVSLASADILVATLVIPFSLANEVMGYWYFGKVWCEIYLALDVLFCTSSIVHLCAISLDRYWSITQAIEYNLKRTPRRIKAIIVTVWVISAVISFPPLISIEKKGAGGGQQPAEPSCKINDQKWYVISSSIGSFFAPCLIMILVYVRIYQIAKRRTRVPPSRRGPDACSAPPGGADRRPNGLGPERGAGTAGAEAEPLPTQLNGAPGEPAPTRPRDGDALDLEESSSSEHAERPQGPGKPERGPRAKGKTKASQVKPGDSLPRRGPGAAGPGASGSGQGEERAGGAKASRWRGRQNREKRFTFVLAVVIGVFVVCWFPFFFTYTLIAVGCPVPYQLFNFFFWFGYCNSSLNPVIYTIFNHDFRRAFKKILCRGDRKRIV

[8] = target: T2, Adrenergic receptor alpha-1; assay: Alpha-1 adrenergic receptor antagonist activity in a rat anococcygeus. Values ranges from 6.63-6.78; format: functional
[9] = target: T4, Adrenergic receptor alpha-2; assay: Alpha-2 adrenergic receptor antagonist activity in a rat vas deferens assay. Values ranges from 8.31-8.44; format: functional
Summary of the method: (§3)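 pA2 at presynaptic α2-adrenoreceptors in field-stimulated rat vas deferens. Tissue was held in Krebs solution (NaCl 118 mM, KCl 4.7 mM, CaCl2 2.5 mM, KH2PO4 1.2 mM, MgSO4 0.6 mM, NaHCO3 25 mM, dextrose 11.1 mM) gassed with 95% O2/5% CO2 at 30 °C. Stimulation was 3-ms pulses, 40 V, 0.1 Hz, with contractions recorded isometrically. Twitches were inhibited by clonidine (110 nM).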

[10] = target: T3, Adrenergic receptor alpha-1 (Rattus norvegicus); assay: post-synaptic antagonist activity towards alpha-1 adrenergic receptor was determined. Concentration giving a dose response to phenylephrine (idazoxan=1) was reported.; format: functional
Summary of the method: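 Rat anococcygeus, postsynaptic α1 antagonism. At least five phenylephrine concentration–response curves were run alone, then at least four with the antagonist present.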

[11] = target: T2, Adrenergic receptor alpha-1; assay: Alpha-1 adrenergic receptor activity in a rat anococcygeus. Values ranges from 6.17-6.38
[12] = target: T4, Adrenergic receptor alpha-2; assay: Alpha-2 adrenergic receptor activity in a rat vas deferens assay. Values ranges from 8.25-9.35; format: tissue-based; summary of the method: as §3
[13] = target: T4, Adrenergic receptor alpha-2; assay: Alpha-2 adrenergic receptor antagonist activity in a rat vas deferens assay. Values ranges from 7.77-8.21; format: functional, tissue-based
[14] = target: T3, Adrenergic receptor alpha-1 (Rattus norvegicus); assay: Alpha-1 adrenergic receptor antagonist activity relative to idazoxan.; format: functional; summary of the method: as §2
[15] = target: T2, Adrenergic receptor alpha-1; assay: Alpha-1 adrenergic receptor activity in a rat anococcygeus. Values ranges from 5.49-6.90
[16] = target: T2, Adrenergic receptor alpha-1; assay: Alpha-1 adrenergic receptor antagonist activity in a rat anococcygeus. Values ranges from 5.84-6.31; format: functional
[17] = target: T4, Adrenergic receptor alpha-2; assay: Alpha-2 adrenergic receptor antagonist activity in a rat vas deferens assay. Values ranges from […]; format: functional, tissue-based; summary of the method: as §3
[18] = target: T2, Adrenergic receptor alpha-1; assay: Alpha-1 antagonist activity in a rat anococcygeus. Values ranges from 6.6-7.23; format: functional
[19] = target: T4, Adrenergic receptor alpha-2; assay: Alpha-2 adrenergic receptor antagonist activity in a rat vas deferens assay. Values ranges from 9.30-9.52; format: functional, tissue-based; summary of the method: as §3
[20] = target: T4, Adrenergic receptor alpha-2; assay: Alpha-2 adrenergic receptor activity in a rat vas deferens assay. Values ranges from 8.85-9.01; format: tissue-based; summary of the method: as §3
[21] = target: T2, Adrenergic receptor alpha-1; assay: Alpha-1 adrenergic receptor antagonist activity in a rat anococcygeus. Values ranges from 6.53-7.08; format: functional
[22] = target: T4, Adrenergic receptor alpha-2; assay: Alpha-2 adrenergic receptor antagonist activity in a rat vas deferens assay. Values ranges from 8.74-9.17; format: functional; summary of the method: as §3
[23] = target: T2, Adrenergic receptor alpha-1; assay: Alpha-1 adrenergic receptor antagonist activity in a rat anococcygeus. Values ranges from 6.35-6.88; format: functional
[24] = target: T2, Adrenergic receptor alpha-1; assay: Alpha-1 adrenergic receptor antagonist activity in a rat anococcygeus. Values ranges from 6.29-6.54; format: functional
[25] = target: T4, Adrenergic receptor alpha-2; assay: Alpha-2 adrenergic receptor antagonist activity in a rat vas deferens assay. Values ranges from 8.37-9.10; format: functional; summary of the method: as §3

Row | SMILES | Relative potency [1] | potency relative to idazoxan [3] | Ratio [5] | Relative potency [6] | Postsynaptic antagonist [10] | also measured
1 | CC1(C2=NCCN2)COc2ccccc2O1.Cl (stereo not drawn) | 0.3 | 0.67 | 2.4 | 0.1 |  | pA2 [2]: 5.44; Postsynaptic antagonist [4]: 0.28; pA2 [7]: 8.14
2 | CCCCOC1(C2=NCCN2)COc2ccccc2O1 (stereo not drawn) | 0.7 | 1.6 | 0.7 | 2.4 | 2.2 | pA2 [8]: 6.7; pA2 [9]: 8.37
3 | CCCOC1(C2=NCCN2)COc2ccccc2O1 (stereo not drawn) | 1.4 | 1.5 | 1.5 | 0.9 | 1 | pA2 [11]: 6.26; pA2 [12]: 8.64
4 | C1=C(C2(C3=NCCN3)COc3ccccc3O2)CC1.Cl (stereo not drawn) | 0.3 | 0.3 | 2.3 |  | 0.13 | pA2 [13]: 8.21; Relative potency [14]: 0.3; pA2 [15]: 6.9
5 | CC(C)OC1(C2=NCCN2)COc2ccccc2O1 (stereo not drawn) | 1.5 | 1 | 1.6 | 0.5 | 0.6 | pA2 [16]: 6.01; pA2 [17]: 8.67
6 | COC1(C2=NCCN2)COc2ccccc2O1 (stereo not drawn) | 8.1 | 11 | 2.8 | 4 | 4 | pA2 [18]: 6.91; pA2 [19]: 9.41
7 | CCOC1(C2=NCCN2)COc2ccccc2O1.Cl (stereo not drawn) | 2.6 | 5.9 | 0.8 | 2.6 | 7 | pA2 [20]: 8.92; pA2 [21]: 6.74
8 | CCCC1(C2=NCCN2)COc2ccccc2O1 (stereo not drawn) | 2.6 | 4.8 | 1.5 | 1.7 | 3.2 | pA2 [22]: 8.92; pA2 [23]: 6.56
9 | c1ccc(COC2(C3=NCCN3)COc3ccccc3O2)cc1 (stereo not drawn) | 1.5 | 2 | 0.7 | 1.2 | 3 | pA2 [24]: 6.39; pA2 [25]: 8.68
